Test [1] deals with Olineu. Briefly: Induction in mouse Oli-neu cell differentiation to oligodendrocytes assessed as decrease in cell number at 5 uM after 48 hrs. In kind it is functional. A digest of the protocol: (§1)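 Oli-Neu cells (immortalized mouse oligodendrocyte precursors) exposed to 5 μM compound for 48 h. Proliferation was scored by cell counting and differentiation by filament length. Values are % of control, mean SE of at least three experiments, one-way ANOVA with Bonferroni.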

Test [2] concerns N9 (Mus musculus). Briefly: Immunomodulatory activity in LPS treated mouse N9 microglial cells assessed as shift in M1 neurotoxic phenotype to M2 neuroprotective by measuring decrease in iNOS expression level at 0.5 uM preincubated for 6 hrs by western blot analysis. (A western blot detects proteins with antibodies after separation by electrophoresis.)
For test [3], the target named is T1, Histone deacetylase (Homo sapiens) (UniProt Q13547+O15379+Q9UBN7+Q92769+Q9UQL6+Q8WUI4+Q9BY41+Q96DB2+P56524+Q9UKV0+Q969S8). Briefly: Inhibition of HDAC in human medulloblastoma (DAOY) cells assessed as increase in acetylated histone levels at […] after 48 hrs by densitometric analysis.
The test system of test [4] is N9 (Mus musculus). The test can be described thus: Immunomodulatory activity in LPS treated mouse N9 microglial cells assessed as reduction in nitrite level at 0.5 uM preincubated for 6 hrs by Griess reagent assay. As to conditions: time 24.0 hrs.
Test [5] concerns Cerebellar granule neurone. The test can be described thus: Neuroprotective activity against glutamate/glycine-induced excitotoxicity in rat primary Cerebellar granule neurone at 10 uM preincubated for 6 hrs measured after 24 hrs by MTT assay. In kind it is functional, tissue-based. The essentials:
(§2)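 Primary rat cerebellar granule neurons at 8 DIV pretreated 6 h with compound (5, 10, 25 μM), then 100 μM glutamate/10 μM glycine added for a further 24 h with compound present. Viability was read by MTT, expressed as % of control. Values are mean SE of at least four experiments, each in triplicate.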
For orientation: Formazan colour is commonly taken as a measure of viable cells.

The target in test [6] is T1, Histone deacetylase (Homo sapiens). The test can be described thus: Inhibition of HDAC in human medulloblastoma (DAOY) cells assessed as increase in acetylated histone levels at 0.5 mM after 48 hrs by densitometric analysis. A digest of the protocol: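 HDAC inhibition in human DAOY medulloblastoma cells was read as acetylated histone H3 by immunoblot densitometry. […] Values are mean SD of three independent experiments, Newman–Keuls after ANOVA versus vehicle.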

For test [7], the system named is Cerebellar granule neurone. The test can be described thus: Neuroprotective activity against glutamate/glycine-induced excitotoxicity in rat primary Cerebellar granule neurone at 25 uM preincubated for 6 hrs measured after 24 hrs by MTT assay. The class given is functional, tissue-based. A digest of the protocol: as §2
Test [8] concerns N9 (Mus musculus). Briefly: Immunomodulatory activity in LPS treated mouse N9 microglial cells assessed as shift in M1 neurotoxic phenotype to M2 neuroprotective by measuring TREM2 expression level at 0.5 uM preincubated for 6 hrs by western blot analysis.
Test [9] deals with Olineu. The test can be described thus: Induction in mouse Oli-neu cell differentiation to oligodendrocytes assessed as increase in filament length at 5 uM after 48 hrs. In kind it is functional. A digest of the protocol: as §1
Test [10] relates to Olineu. Briefly: Induction in mouse Oli-neu cell differentiation to oligodendrocytes assessed as decrease in Olig2 expression at 5 uM after 48 hrs by Western blot analysis.
In test [11] the test system is Cerebellar granule neurone. Briefly: Neuroprotective activity against glutamate/glycine-induced excitotoxicity in rat primary Cerebellar granule neurone at 5 uM preincubated for 6 hrs measured after 24 hrs by MTT assay. In kind it is functional, tissue-based. A digest of the protocol:
as §2

Test [12] relates to Olineu. The test can be described thus: Induction in mouse Oli-neu cell differentiation to oligodendrocytes assessed as increase in CNPase expression at 5 uM after 72 hrs by Western blot analysis. The class given is functional. A digest of the protocol: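 Oli-Neu cells exposed to 5 μM compound; Olig2 was assessed at 48 h and CNPase at 72 h. Values are % of control, mean SE of at least three experiments, one-way ANOVA with Bonferroni.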

Each structure is given as a SMILES string. Activity calls are given as the source filed them. The rule behind the calls is not given here.

Turning to `CC/C=C\C/C=C\C/C=C\CCCCCCCC(=O)NCCNC(=O)C(CCC)CCC`, the result (with Olineu [1]; in test [5]; in the test on Olineu [9]; in the test with Olineu [10]; in test [11]; in the test with Olineu [12]) was Active. The inhibition result (in the test on N9 (Mus musculus) [2]; in test [3]; in the test with N9 (Mus musculus) [4]; in [6]) was “Active” each time. The outcome in [7] was inactive. Also, the inhibition entry with N9 (Mus musculus) [8] was “inactive”.

In the case of `CC/C=C\C/C=C\C/C=C\CCCCCCCC(=O)NCCOC(=O)C(CCC)CCC`, the outcome (with Olineu [1]; in test [5]; in the test with Olineu [9]; in the test with Olineu [10]; in test [11]) was Active. Besides, the inhibition entry (in the test on N9 (Mus musculus) [2]; in test [3]; with N9 (Mus musculus) [4]; in [6]) was “Active” in each case. The outcome in test [7] was inactive. The inhibition entry in the test with N9 (Mus musculus) [8] is “inactive”.

Take `CC/C=C\C/C=C\C/C=C\CCCCCCCC(=O)O`: in test [7], the result was inactive.

For the compound `CCCC(CCC)C(=O)O`, the outcome with Olineu [1] and in the test on Olineu [12] was Active. Moreover, in test [3], the inhibition result is “Active”. In addition, the outcome in test [5], in test [7] and in [11] was inactive.

(Values after ChEMBL document CHEMBL4665897, “α-Linolenic Acid-Valproic Acid Conjugates: Toward Single-Molecule Polypharmacology for Multiple Sclerosis” (ACS Med Chem Lett, 2020).)
